In ChEMBL document CHEMBL1158112, “A nitrogen-containing 3-alkyl-1,4-benzoquinone and a gomphilactone derivative from Embelia ribes” (J Nat Prod, 2006):
pIC50: −log10 of the molar value. Activity calls are given as the source filed them. The rule behind the calls is not given here.

How the values were obtained:
[1] = target: Prothrombin (Homo sapiens) (UniProt P00734); experiment: Inhibition of thrombin at 50 uM
[2] = system: A549; experiment: Cytotoxicity against human A549 cells after 96 hrs by MTT assay; assay type: functional, cell-based; conditions: A549, 96 h
Method in brief: (§1)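 Cells grown in RPMI1640 with 10% FBS, 100 units/mL penicillin and 100 µg/mL streptomycin, at 37 °C in humidified 5% CO2. Seeded at 1200 cells/well; compounds added after 24 h at five concentrations (final DMSO 0.1%), triplicate wells.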

[3] = system: A2780; experiment: Cytotoxicity against human A2780 cells after 96 hrs by MTT assay; assay type: functional, cell-based; conditions: A2780, 96 h; method in brief: as §1
[4] = system: Bel-7402; experiment: Cytotoxicity against human Bel-7402 cells after 96 hrs by MTT assay; assay type: functional, cell-based; conditions: Bel-7402, 96 h; method in brief: as §1
[5] = system: BGC-823; experiment: Cytotoxicity against human BGC-823 cells after 96 hrs by MTT assay; assay type: functional, cell-based; conditions: BGC-823, 96 h; method in brief: as §1
[6] = system: HCT-8; experiment: Cytotoxicity against human HCT8 cells after 96 hrs by MTT assay; assay type: functional, cell-based; conditions: HCT-8, 96 h; method in brief: as §1
[7] = target: T1, Tyrosine-protein phosphatase non-receptor type 1 (Homo sapiens) (UniProt P18031); experiment: Inhibition of PTP1B at 50 uM
T1 sequence (whole entry): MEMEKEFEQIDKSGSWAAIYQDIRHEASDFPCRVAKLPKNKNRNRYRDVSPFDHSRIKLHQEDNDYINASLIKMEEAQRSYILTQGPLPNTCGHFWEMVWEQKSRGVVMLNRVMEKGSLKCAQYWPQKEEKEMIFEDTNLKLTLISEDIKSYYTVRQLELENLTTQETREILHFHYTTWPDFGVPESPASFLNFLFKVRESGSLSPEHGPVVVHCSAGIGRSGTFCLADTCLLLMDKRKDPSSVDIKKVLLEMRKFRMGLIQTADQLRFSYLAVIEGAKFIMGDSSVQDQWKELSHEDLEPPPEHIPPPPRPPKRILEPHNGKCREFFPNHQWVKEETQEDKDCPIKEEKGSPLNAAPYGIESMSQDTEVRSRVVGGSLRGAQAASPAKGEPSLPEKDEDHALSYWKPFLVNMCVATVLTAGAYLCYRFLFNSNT

CCCCC/C=C\C/C=C\CCCCCCCc1cc(O)cc(O)c1
Activity [1]: inactive | pIC50 [2]: 5.85 | pIC50 [3]: 5.80 | pIC50 [4]: 5.72 | pIC50 [5]: 5.75 | pIC50 [6]: 5.81 | Activity [7]: inactive

CCCCCCCCCCCCCC1=C(O)/C(=C2\C(=O)Oc3c2cc(O)c(O)c3CCCCCCCCCCCCC)OC1=O
Activity [1]: inactive | IC50 [2]: > 10 µg/mL | IC50 [3]: > 10 µg/mL | IC50 [4]: > 10 µg/mL | IC50 [5]: > 10 µg/mL | IC50 [6]: > 10 µg/mL | Activity [7]: inactive

CCCCCCCC/C=C\CCCCCCCc1cc(O)cc(O)c1
Activity [1]: inactive | pIC50 [2]: 6.34 | pIC50 [3]: 5.97 | pIC50 [4]: 5.97 | pIC50 [5]: 5.84 | pIC50 [6]: 6.11 | Activity [7]: inactive

CCCCCCCCCCCCCC1=C(O)C(=O)C=C(NCCCC(=O)O)C1=O
Activity [1]: inactive | IC50 [2]: > 10 µg/mL | IC50 [3]: > 10 µg/mL | IC50 [4]: > 10 µg/mL | IC50 [5]: > 10 µg/mL | IC50 [6]: > 10 µg/mL | Activity [7]: inactive

COc1cc([C@H]2c3c(cc(OC)c(O)c3OC)C[C@@H](CO)[C@@H]2CO[C@@H]2O[C@H](CO)[C@@H](O)[C@H](O)[C@H]2O)cc(OC)c1O
Activity [1]: inactive | IC50 [2]: > 10 µg/mL | IC50 [3]: > 10 µg/mL | IC50 [4]: > 10 µg/mL | IC50 [5]: > 10 µg/mL | IC50 [6]: > 10 µg/mL | Activity [7]: inactive

CCCCCc1cc(O)cc(OC)c1
Activity [1]: inactive | IC50 [2]: > 10 µg/mL | IC50 [3]: > 10 µg/mL | IC50 [4]: > 10 µg/mL | IC50 [5]: > 10 µg/mL | IC50 [6]: > 10 µg/mL | Activity [7]: inactive

CC[C@H](CC[C@@H](C)[C@H]1CC[C@H]2[C@@H]3CC=C4C[C@@H](O)CC[C@]4(C)[C@H]3CC[C@]12C)C(C)C [BETA-SITOSTEROL]
Activity [1]: inactive | IC50 [2]: > 10 µg/mL | IC50 [3]: > 10 µg/mL | IC50 [4]: > 10 µg/mL | IC50 [5]: > 10 µg/mL | IC50 [6]: > 10 µg/mL | Activity [7]: inactive

CCCCCCCCCCCCCCCc1cc(O)cc(O)c1 [CARDOL]
Activity [1]: inactive | pIC50 [2]: 5.84 | pIC50 [3]: 5.88 | pIC50 [4]: 5.71 | pIC50 [5]: 5.76 | pIC50 [6]: 5.83 | Activity [7]: inactive

Oc1cc(O)c2c(c1)O[C@H](c1ccc(O)c(O)c1)[C@@H](O)C2 [CIANIDANOL]
Activity [1]: inactive | IC50 [2]: > 10 µg/mL | IC50 [3]: > 10 µg/mL | IC50 [4]: > 10 µg/mL | IC50 [5]: > 10 µg/mL | IC50 [6]: > 10 µg/mL | Activity [7]: inactive

COc1cc(O[C@@H]2O[C@H](CO)[C@@H](O)[C@H](O)[C@H]2O)cc(OC)c1O [KOABURASIDE]
Activity [1]: inactive | IC50 [2]: > 10 µg/mL | IC50 [3]: > 10 µg/mL | IC50 [4]: > 10 µg/mL | IC50 [5]: > 10 µg/mL | IC50 [6]: > 10 µg/mL | Activity [7]: inactive

COc1cc(O)cc(OC)c1O[C@@H]1O[C@H](CO)[C@@H](O)[C@H](O)[C@H]1O [LEONURISIDE]
Activity [1]: inactive | IC50 [2]: > 10 µg/mL | IC50 [3]: > 10 µg/mL | IC50 [4]: > 10 µg/mL | IC50 [5]: > 10 µg/mL | IC50 [6]: > 10 µg/mL | Activity [7]: inactive

CCCCCCCCCCCCCC1=C(O)C(=O)C=C(O)C1=O [Rapanone]
Activity [1]: inactive | pIC50 [2]: 5.80 | pIC50 [3]: 5.74 | pIC50 [4]: 5.84 | pIC50 [5]: 5.72 | pIC50 [6]: 5.82 | Activity [7]: inactive

CC[C@H](CC[C@@H](C)[C@H]1CC[C@H]2[C@@H]3CC=C4C[C@@H](O[C@@H]5O[C@H](CO)[C@@H](O)[C@H](O)[C@H]5O)CC[C@]4(C)[C@H]3CC[C@]12C)C(C)C [SITOGLUSIDE]
Activity [1]: inactive | IC50 [2]: > 10 µg/mL | IC50 [3]: > 10 µg/mL | IC50 [4]: > 10 µg/mL | IC50 [5]: > 10 µg/mL | IC50 [6]: > 10 µg/mL | Activity [7]: inactive

CC[C@@]1(O)C(=O)OCc2c1cc1n(c2=O)Cc2cc3c(CN(C)C)c(O)ccc3nc2-1 [TOPOTECAN]
pIC50 [2]: 5.46 | pIC50 [3]: 5.92 | pIC50 [4]: 5.85 | pIC50 [5]: 5.42 | pIC50 [6]: 5.92
